Experimental data reported in ChEMBL document CHEMBL3272180, “A conformational study of beta-phenethanolamine receptor sites. 8. Pharmacological study of 3-isopropylamino-2-phenyl-trans-2-decalols” (1976).
Active and inactive are the calls of the source. No cut-off for these calls is given here.

Legend:
[1] = Potentiation of D(-)-norepinephrine-induced contraction in Sprague-Dawley rat vas deferens assessed as contraction level at 1 x 10^-4 M relative to norepinephrine; assay type: functional
How it was run: (§1)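 Isolated vasa deferentia from male Sprague–Dawley rats (300–350 g) in a 10-ml bath of Tyrode's solution, 37°, gassed with 95% O2/5% CO2. Cumulative NE dose-response curves over 3×10^-7 to 3×10^-5 M, with test agent at 1×10^-4 or 1×10^-3 M. Isotonic contractions recorded kymographically, 5 min between contractions after washout. Response expressed as percent of NE cumulative maximum (=100%), calculated per preparation. PD2 given as mean ± SE of ten curves; t test.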

Rattus norvegicus [2] = species on record: Rattus norvegicus; assay: (§2) Potentiation of D(-)-norepinephrine-induced contraction in reserpine-treated Sprague-Dawley rat vas deferens assessed as contraction level at 1 x 10^-4 M relative to norepinephrine; assay type: functional
How it was run: (§3)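 Rats were reserpinized with 5 mg/kg ip 24 hr before the experiment. Vasa deferentia were then set up in Tyrode's solution at 37°, gassed with 95% O2/5% CO2. Cumulative NE curves over 3×10^-7 to 3×10^-5 M, with test agent present. Isotonic contractions recorded kymographically. Response as percent of NE cumulative maximum; mean ± SE; t test.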

Vas deferens [3] = assay: Inhibition of D(-)-norepinephrine-induced contraction in Sprague-Dawley rat vas deferens assessed as contraction level at 1 x 10^-3 M relative to norepinephrine; assay type: functional; set-up: scale not given: the % may be the effect or the level left; how it was run: as §1
Rattus norvegicus [4] = species on record: Rattus norvegicus; assay: (§4) Potentiation of D(-)-norepinephrine-induced contraction in reserpine-treated Sprague-Dawley rat vas deferens assessed as contraction level at 1 x 10^-3 M relative to norepinephrine; assay type: functional; how it was run: as §3
Rattus norvegicus [5] = species on record: Rattus norvegicus; assay: Potentiation of D(-)-norepinephrine-induced contraction in reserpine-treated Sprague-Dawley rat vas deferens at 1 x 10^-2 M relative to control; assay type: functional, tissue-based; how it was run: as §3
Vas deferens [6] = assay: Inhibition of norepinephrine uptake in Sprague-Dawley rat vas deferens at 1 x 10^-4 M after 60 mins by fluorometric analysis; assay type: functional
How it was run: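 Rat vas deferens pieces (50–60 mg, two per rat) incubated free-floating for 60 min at 37° in oxygenated Tyrode's with NE 1.5×10^-7 M, with or without test agent at 1×10^-4 M. Tissue then washed three times for 5 sec, and total catecholamines estimated fluorometrically by autoanalyzer. Mean ± SE of five experiments; t test vs control.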

[7] = Induction of norepinephrine release in Sprague-Dawley rat vas deferens at 1 x 10^-4 M after 30 mins by fluorometric analysis; assay type: functional
How it was run: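 Rat vas deferens pieces incubated 30 min in oxygenated Tyrode's with agent at 1×10^-4 M. Total catecholamines then measured fluorometrically by autoanalyzer. Mean ± SE of five experiments; t test vs control.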

Canis familiaris [8] = assay: Reduction of blood pressure in mongrel dog at 1 to 2 mg/kg, iv by electrocardiograph analysis; assay type: functional, organism-based; settings: Canis lupus familiaris
How it was run: (§5)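 Dog blood pressure recorded after iv injection via a right femoral vein cannula (1–2 mg/kg), each dose washed in with 0.5 ml saline. Where stated, β blockade with propranolol 2 mg/kg, checked for adequacy with […].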

Oryctolagus cuniculus [9] = species on record: Oryctolagus cuniculus; assay: Inhibition of spontaneous contractions in isolated rabbit atria at 1 x 10^-3 M; assay type: functional; settings: Cardiac atrium
Oryctolagus cuniculus [10] = species on record: Oryctolagus cuniculus; assay: Increase in spontaneous contractions in isolated rabbit atria at 1 x 10^-4 M; assay type: functional; settings: Cardiac atrium
Oryctolagus cuniculus [11] = species on record: Oryctolagus cuniculus; assay: Inhibition of spontaneous contractions in isolated rabbit atria at 1 x 10^-4 M; assay type: functional; settings: Cardiac atrium
Canis familiaris [12] = assay: Reduction of diastolic blood pressure in mongrel dog at 1 to 2 mg/kg, iv up to 30 seconds by electrocardiograph analysis in presence of alpha-blocker phenoxybenzamine; assay type: functional, Canis lupus familiaris, Artery; settings: dose mg/kg 1-2
How it was run: (§6)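 Dogs pretreated with phenoxybenzamine 3 mg/kg as α-blocker, blockade checked with […]. Test agents given iv (1–2 mg/kg) via a femoral vein cannula, washed in with 0.5 ml saline; tracheotomized animals. Systolic, diastolic and pulse pressure followed over an initial 30-sec phase and a second phase of about 30 min.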

Canis familiaris [13] = assay: Reduction of systolic blood pressure in mongrel dog at 1 to 2 mg/kg, iv up to 30 seconds by electrocardiograph analysis in presence of alpha-blocker phenoxybenzamine; assay type: functional, Canis lupus familiaris, Artery; settings: dose mg/kg 1-2; how it was run: as §6
Canis familiaris [14] = assay: Reduction of pulse pressure in mongrel dog at 1 to 2 mg/kg, iv up to 30 seconds by electrocardiograph analysis in presence of alpha-blocker phenoxybenzamine; assay type: functional, organism-based; settings: Canis lupus familiaris; how it was run: as §6
Canis familiaris [15] = assay: Reduction of diastolic blood pressure in mongrel dog at 1 to 2 mg/kg, iv up to 30 mins by electrocardiograph analysis in presence of alpha-blocker phenoxybenzamine; assay type: functional, Canis lupus familiaris, Artery; settings: dose mg/kg 1-2; how it was run: as §6
Canis familiaris [16] = assay: Reduction of systolic blood pressure in mongrel dog at 1 to 2 mg/kg, iv up to 30 mins by electrocardiograph analysis in presence of alpha-blocker phenoxybenzamine; assay type: functional, Canis lupus familiaris, Artery; settings: dose mg/kg 1-2; how it was run: as §6
Canis familiaris [17] = assay: Reduction of blood pressure in mongrel dog at 1 to 2 mg/kg, iv by electrocardiograph analysis in presence of propranolol; assay type: functional, organism-based; settings: Canis lupus familiaris; how it was run: as §5
Canis familiaris [18] = assay: Reduction of pulse pressure in mongrel dog at 1 to 2 mg/kg, iv up to 30 mins by electrocardiograph analysis in presence of alpha-blocker phenoxybenzamine; assay type: functional, Canis lupus familiaris; settings: dose mg/kg 1-2; how it was run: as §6
[19] = as §2; assay type: functional; how it was run: as §3
[20] = as §4; assay type: functional; how it was run: as §3
[21] = Potentiation of D(-)-norepinephrine-induced contraction in Sprague-Dawley rat vas deferens assessed as contraction level at 1 x 10^-2 M relative to norepinephrine; assay type: functional
Canis familiaris [22] = assay: Reduction of blood pressure in iv dosed mongrel dog by electrocardiograph analysis in presence of hexamethonium and atropine; assay type: functional, organism-based; settings: Canis lupus familiaris
Canis familiaris [23] = assay: Induction of beta-adrenergic response in mongrel dog at 2 mg/kg, iv by electrocardiograph analysis; assay type: functional, organism-based; set-up: dose 2 mg/kg; settings: Canis lupus familiaris
Canis familiaris [24] = assay: Increase in diastolic blood pressure in mongrel dog at 2 mg/kg, iv by electrocardiograph analysis; assay type: functional, Canis lupus familiaris, Artery
Canis familiaris [25] = assay: Increase in systolic blood pressure in mongrel dog at 2 mg/kg, iv by electrocardiograph analysis; assay type: functional, Canis lupus familiaris, Artery
Canis familiaris [26] = assay: Increase in pulse pressure in mongrel dog at 2 mg/kg, iv by electrocardiograph analysis; assay type: functional, Canis lupus familiaris
Canis familiaris [27] = assay: Reduction of diastolic blood pressure in mongrel dog at 2 mg/kg, iv by electrocardiograph analysis in presence of alpha-blocker phenoxybenzamine; assay type: functional, organism-based; set-up: dose 2 mg/kg; settings: Canis lupus familiaris, Artery
Canis familiaris [28] = assay: Reduction of systolic blood pressure in mongrel dog at 2 mg/kg, iv by electrocardiograph analysis in presence of alpha-blocker phenoxybenzamine; assay type: functional, organism-based; set-up: dose 2 mg/kg; settings: Canis lupus familiaris, Artery
Canis familiaris [29] = assay: Reduction of pulse pressure in mongrel dog at 2 mg/kg, iv by electrocardiograph analysis in presence of alpha-blocker phenoxybenzamine; assay type: functional, organism-based; set-up: dose 2 mg/kg; settings: Canis lupus familiaris
Canis familiaris [30] = assay: Induction of beta-adrenergic response in mongrel dog at 2 mg/kg, iv by electrocardiograph analysis in presence of propranolol; assay type: functional, organism-based; set-up: dose 2 mg/kg; settings: Canis lupus familiaris

| Compound | Activity [1] [%] | Activity (Rattus norvegicus [2]) | Activity (Vas deferens [3]) [%] | Activity (Rattus norvegicus [4]) | Activity (Rattus norvegicus [5]) | Activity (Vas deferens [6]) [µg/g] | Activity [7] [µg/g] | Activity (Canis familiaris [8]) | inhibition (Oryctolagus cuniculus [9]) | Activity (Oryctolagus cuniculus [10]) | other results |
| --- | --- | --- | --- | --- | --- | --- | --- | --- | --- | --- | --- |
| CC(C)N[C@@H]1C[C@@H]2CCCC[C@H]2C[C@@]1(O)c1ccccc1 | 94 | Active | 16 | Active | Active | 9.5 | 8.1 | Active | Active | Active |  |
| CC(C)N[C@@H]1C[C@@H]2CCCC[C@H]2C[C@]1(O)c1ccccc1 | 128 | Active | 85 | Active | Active | 9.3 | 7.7 | Active |  |  | inhibition (Oryctolagus cuniculus [11]): Active |
| CC(C)N[C@H]1C[C@@H]2CCCC[C@H]2C[C@@]1(O)c1ccccc1 | 96 | Active | 10 | Active | Active | 9.6 | 7.8 | Active | Active | Active | Activity (Canis familiaris [12]): 50 mmHg; Activity (Canis familiaris [13]): 50 mmHg; Activity (Canis familiaris [14]): Active; Activity (Canis familiaris [15]): 30 mmHg; Activity (Canis familiaris [16]): 15 mmHg; Activity (Canis familiaris [17]): Active; Activity (Canis familiaris [18]): 15 mmHg |
| CC(C)N[C@H]1C[C@@H]2CCCC[C@H]2C[C@]1(O)c1ccccc1 | 132 |  | 88 |  | Active | 9.1 | 7.9 | Active | Active | Active | Activity [19]: 130%; Activity [20]: 84% |
| CC(C)N[C@H](C)[C@H](O)c1ccccc1 | 145 | Active |  | Active | Active | 9.3 | 7.4 | Active | Active |  | Activity [21]: 70% |
| CC(C)N[C@@H](C)[C@H](O)c1ccccc1 | 158 | Active |  | Active | Active | 9.2 | 7 | Active |  |  | Activity [21]: 90%; Activity (Canis familiaris [12]): 50 mmHg; Activity (Canis familiaris [13]): 50 mmHg; Activity (Canis familiaris [14]): Active; Activity (Canis familiaris [15]): 30 mmHg; Activity (Canis familiaris [16]): 15 mmHg; Activity (Canis familiaris [17]): Active; Activity (Canis familiaris [22]): Active; inhibition (Oryctolagus cuniculus [11]): Active; Activity (Canis familiaris [18]): 15 mmHg |
| CN[C@@H](C)[C@H](O)c1ccccc1 [EPHEDRINE] |  |  |  |  |  |  |  |  |  |  | Activity (Canis familiaris [23]): Active; Activity (Canis familiaris [24]): 40 mmHg; Activity (Canis familiaris [25]): 40 mmHg; Activity (Canis familiaris [26]): 40 mmHg; Activity (Canis familiaris [27]): inactive; Activity (Canis familiaris [28]): inactive; Activity (Canis familiaris [29]): inactive; Activity (Canis familiaris [30]): inactive |
